ChEMBL document CHEMBL1154183, “Structure-based optimization of potent and selective inhibitors of the tyrosine kinase erythropoietin producing human hepatocellular carcinoma receptor B4 (EphB4)” (J Med Chem, 2009)

Tests used:
[1] = biological target: Ribosomal protein S6 kinase alpha-1 (Homo sapiens) (UniProt Q15418); assay: Inhibition of RSK1 assessed as remaining enzyme activity at 3 uM relative to DMSO
[2] = biological target: Rho-associated protein kinase 2 (Homo sapiens) (UniProt O75116); assay: Inhibition of ROCK2 assessed as remaining enzyme activity at 3 uM relative to DMSO
[3] = biological target: Protein kinase C zeta type (Homo sapiens) (UniProt Q05513); assay: Inhibition of PKCzeta assessed as remaining enzyme activity at 3 uM relative to DMSO
Sequence of Protein kinase C zeta type (Homo sapiens) (Q05513 whole entry): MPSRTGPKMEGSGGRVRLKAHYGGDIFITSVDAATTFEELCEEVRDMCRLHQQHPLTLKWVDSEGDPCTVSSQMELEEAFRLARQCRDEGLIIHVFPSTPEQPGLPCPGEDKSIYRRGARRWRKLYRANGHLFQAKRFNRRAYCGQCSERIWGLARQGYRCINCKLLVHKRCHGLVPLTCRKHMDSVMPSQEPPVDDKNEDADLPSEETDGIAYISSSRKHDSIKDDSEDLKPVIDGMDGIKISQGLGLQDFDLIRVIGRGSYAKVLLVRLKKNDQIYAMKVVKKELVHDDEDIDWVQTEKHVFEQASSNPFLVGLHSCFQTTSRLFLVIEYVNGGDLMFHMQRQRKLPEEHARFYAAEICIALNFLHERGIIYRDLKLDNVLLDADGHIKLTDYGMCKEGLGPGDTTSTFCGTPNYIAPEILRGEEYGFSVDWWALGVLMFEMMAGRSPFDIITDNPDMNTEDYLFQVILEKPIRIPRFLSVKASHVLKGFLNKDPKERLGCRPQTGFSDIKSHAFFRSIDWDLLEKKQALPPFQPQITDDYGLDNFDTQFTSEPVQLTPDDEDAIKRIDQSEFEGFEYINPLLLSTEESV

[4] = biological target: Ribosomal protein S6 kinase alpha-5 (Homo sapiens) (UniProt O75582); assay: Inhibition of MSK1 assessed as remaining enzyme activity at 3 uM relative to DMSO
Sequence of Ribosomal protein S6 kinase alpha-5 (Homo sapiens) (O75582 whole entry, looked up): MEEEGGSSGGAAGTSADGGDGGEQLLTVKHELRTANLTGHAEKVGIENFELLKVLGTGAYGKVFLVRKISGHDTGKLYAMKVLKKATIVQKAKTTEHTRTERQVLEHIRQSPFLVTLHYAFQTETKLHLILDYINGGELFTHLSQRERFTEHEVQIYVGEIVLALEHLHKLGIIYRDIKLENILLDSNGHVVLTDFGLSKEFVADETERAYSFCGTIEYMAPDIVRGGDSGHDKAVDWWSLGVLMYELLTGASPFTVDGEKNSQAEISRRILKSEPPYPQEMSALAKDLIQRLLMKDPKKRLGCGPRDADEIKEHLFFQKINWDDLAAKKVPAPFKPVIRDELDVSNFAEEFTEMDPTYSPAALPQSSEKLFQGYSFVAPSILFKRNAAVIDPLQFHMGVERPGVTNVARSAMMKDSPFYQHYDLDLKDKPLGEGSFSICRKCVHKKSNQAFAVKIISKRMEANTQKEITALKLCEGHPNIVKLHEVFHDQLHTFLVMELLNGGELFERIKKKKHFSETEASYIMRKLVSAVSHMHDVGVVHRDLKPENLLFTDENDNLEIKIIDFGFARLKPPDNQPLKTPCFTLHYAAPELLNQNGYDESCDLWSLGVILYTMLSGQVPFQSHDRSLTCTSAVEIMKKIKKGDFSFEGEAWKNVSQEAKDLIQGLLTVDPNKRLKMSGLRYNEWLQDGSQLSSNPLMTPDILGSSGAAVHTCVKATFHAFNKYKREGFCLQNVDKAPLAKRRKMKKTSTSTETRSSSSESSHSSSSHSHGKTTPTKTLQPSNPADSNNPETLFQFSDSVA
In short: (§1)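 Radiometric kinase assay run robotically at room temperature for 30 min. Contained 10 mM magnesium acetate and [γ-33P]ATP (800 cpm/pmol) at 5, 20 or 50 μM, chosen per kinase to be at or below its ATP Km. Reactions were started with MgATP, stopped with orthophosphoric acid and spotted onto P81 filters. Result is mean % activity of duplicates at one inhibitor concentration versus DMSO control.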

[5] = biological target: MAP kinase-activated protein kinase 2 (Homo sapiens) (UniProt P49137); assay: Inhibition of MAPKAPK2 assessed as remaining enzyme activity at 3 uM relative to DMSO; in short: as §1
Sequence of MAP kinase-activated protein kinase 2 (Homo sapiens) (P49137 whole entry, looked up): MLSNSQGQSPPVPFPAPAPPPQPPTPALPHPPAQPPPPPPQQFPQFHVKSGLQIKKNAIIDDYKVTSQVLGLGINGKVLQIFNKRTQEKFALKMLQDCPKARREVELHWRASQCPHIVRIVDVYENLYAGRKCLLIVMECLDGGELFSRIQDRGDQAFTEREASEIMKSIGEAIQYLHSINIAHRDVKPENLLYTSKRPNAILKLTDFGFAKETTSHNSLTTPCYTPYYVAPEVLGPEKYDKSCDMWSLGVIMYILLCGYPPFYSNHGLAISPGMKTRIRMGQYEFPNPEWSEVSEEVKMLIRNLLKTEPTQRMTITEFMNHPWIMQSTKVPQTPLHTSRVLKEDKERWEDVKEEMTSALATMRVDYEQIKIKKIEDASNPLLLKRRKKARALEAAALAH

[6] = biological target: Serine/threonine-protein kinase Chk2 (Homo sapiens) (UniProt O96017); assay: Inhibition of CHK2 assessed as remaining enzyme activity at 3 uM relative to DMSO
In short: (§2)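 Dundee kinase panel, radiometric: [γ-33P]ATP (800 cpm/pmol) at 5, 20 or 50 μM, at or below each kinase's ATP Km; 10 mM magnesium acetate; robotic, room temperature, 30 min. Reactions started with MgATP, stopped with orthophosphoric acid, spotted onto P81 filters. Inhibitor tested at a single concentration; mean % activity of duplicates relative to DMSO control.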

[7] = biological target: Cyclin-dependent kinase 2 (Homo sapiens) (UniProt P24941); assay: Inhibition of CDK2 assessed as remaining enzyme activity at 3 uM relative to DMSO; in short: as §2
[8] = Inhibition of CK2 assessed as remaining enzyme activity at 3 uM relative to DMSO; in short: as §2
[9] = biological target: Serine/threonine-protein kinase pim-2 (Homo sapiens) (UniProt Q9P1W9); assay: Inhibition of PIM2 assessed as remaining enzyme activity at 3 uM relative to DMSO; in short: as §1
[10] = biological target: Eukaryotic elongation factor 2 kinase (Homo sapiens) (UniProt O00418); assay: Inhibition of EF2K assessed as remaining enzyme activity at 3 uM relative to DMSO; in short: as §2
[11] = biological target: Ephrin type-A receptor 2 (Homo sapiens) (UniProt P29317); assay: Inhibition of EPHA2 assessed as remaining enzyme activity at 3 uM relative to DMSO; in short: as §2
Sequence of Ephrin type-A receptor 2 (Homo sapiens) (P29317 whole entry): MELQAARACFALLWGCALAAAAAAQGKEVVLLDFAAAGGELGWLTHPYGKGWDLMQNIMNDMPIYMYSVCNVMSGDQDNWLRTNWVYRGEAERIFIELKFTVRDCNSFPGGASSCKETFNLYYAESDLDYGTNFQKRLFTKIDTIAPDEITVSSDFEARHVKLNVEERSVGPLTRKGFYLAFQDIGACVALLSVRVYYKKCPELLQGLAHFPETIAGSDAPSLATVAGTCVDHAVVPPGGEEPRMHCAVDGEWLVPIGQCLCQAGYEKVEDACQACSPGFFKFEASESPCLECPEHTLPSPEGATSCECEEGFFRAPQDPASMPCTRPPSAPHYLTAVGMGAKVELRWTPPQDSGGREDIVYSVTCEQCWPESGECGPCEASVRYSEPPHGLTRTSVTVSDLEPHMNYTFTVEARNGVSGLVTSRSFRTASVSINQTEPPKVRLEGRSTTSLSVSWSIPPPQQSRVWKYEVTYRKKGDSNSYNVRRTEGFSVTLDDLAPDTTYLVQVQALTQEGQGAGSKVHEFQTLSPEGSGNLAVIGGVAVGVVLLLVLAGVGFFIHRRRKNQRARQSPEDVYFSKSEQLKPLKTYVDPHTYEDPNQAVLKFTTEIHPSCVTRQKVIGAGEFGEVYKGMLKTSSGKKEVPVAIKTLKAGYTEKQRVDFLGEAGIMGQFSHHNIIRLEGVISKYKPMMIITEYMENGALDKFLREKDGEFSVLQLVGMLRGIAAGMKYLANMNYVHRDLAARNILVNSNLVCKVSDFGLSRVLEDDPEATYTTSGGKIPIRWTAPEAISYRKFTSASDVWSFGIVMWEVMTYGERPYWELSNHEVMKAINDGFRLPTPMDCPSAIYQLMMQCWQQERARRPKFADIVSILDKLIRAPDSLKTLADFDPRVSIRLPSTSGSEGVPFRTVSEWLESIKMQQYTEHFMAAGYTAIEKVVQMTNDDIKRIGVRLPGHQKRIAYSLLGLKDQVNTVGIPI

[12] = biological target: Ephrin type-B receptor 3 (Homo sapiens) (UniProt P54753); assay: Inhibition of EPHB3 assessed as remaining enzyme activity at 3 uM relative to DMSO; in short: as §2
[13] = biological target: Mitogen-activated protein kinase kinase kinase 11 (Homo sapiens) (UniProt Q16584); assay: Inhibition of MLK3 assessed as remaining enzyme activity at 3 uM relative to DMSO; in short: as §1
[14] = biological target: Calcium/calmodulin-dependent protein kinase type 1 (Homo sapiens) (UniProt Q14012); assay: Inhibition of CAMK1 assessed as remaining enzyme activity at 3 uM relative to DMSO
[15] = biological target: Dual specificity tyrosine-phosphorylation-regulated kinase 1A (Homo sapiens) (UniProt Q13627); assay: Inhibition of DYRK1A assessed as remaining enzyme activity at 3 uM relative to DMSO
[16] = biological target: Tyrosine-protein kinase Lyn (Homo sapiens) (UniProt P07948); assay: Binding affinity to LYN assessed as percentage of kinase remaining bound to the bead at 1 uM by T7 phage display based binding assay
In short: (§3)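 Competition binding assay run by a contract lab. Each kinase was expressed as a fusion to T7 phage, full-length for small kinases and catalytic domain for large ones. Phage were mixed with an immobilized known kinase inhibitor on streptavidin magnetic beads and with test compound at a single 1 μM. Kinase/phage still bound to the beads was quantified by qPCR and expressed as % of DMSO control.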

[17] = biological target: TGF-beta receptor type-2 (Homo sapiens) (UniProt P37173); assay: Binding affinity to TGFBR2 assessed as percentage of kinase remaining bound to the bead at 1 uM by T7 phage display based binding assay; in short: as §3
[18] = biological target: Epithelial discoidin domain-containing receptor 1 (Homo sapiens) (UniProt Q08345); assay: Binding affinity to DDR1 assessed as percentage of kinase remaining bound to the bead at 1 uM by T7 phage display based binding assay; in short: as §3
[19] = biological target: Receptor tyrosine-protein kinase erbB-3 (Homo sapiens) (UniProt P21860); assay: Binding affinity to ERBB3 assessed as percentage of kinase remaining bound to the bead at 1 uM by T7 phage display based binding assay; in short: as §3
Sequence of Receptor tyrosine-protein kinase erbB-3 (Homo sapiens) (P21860 whole entry): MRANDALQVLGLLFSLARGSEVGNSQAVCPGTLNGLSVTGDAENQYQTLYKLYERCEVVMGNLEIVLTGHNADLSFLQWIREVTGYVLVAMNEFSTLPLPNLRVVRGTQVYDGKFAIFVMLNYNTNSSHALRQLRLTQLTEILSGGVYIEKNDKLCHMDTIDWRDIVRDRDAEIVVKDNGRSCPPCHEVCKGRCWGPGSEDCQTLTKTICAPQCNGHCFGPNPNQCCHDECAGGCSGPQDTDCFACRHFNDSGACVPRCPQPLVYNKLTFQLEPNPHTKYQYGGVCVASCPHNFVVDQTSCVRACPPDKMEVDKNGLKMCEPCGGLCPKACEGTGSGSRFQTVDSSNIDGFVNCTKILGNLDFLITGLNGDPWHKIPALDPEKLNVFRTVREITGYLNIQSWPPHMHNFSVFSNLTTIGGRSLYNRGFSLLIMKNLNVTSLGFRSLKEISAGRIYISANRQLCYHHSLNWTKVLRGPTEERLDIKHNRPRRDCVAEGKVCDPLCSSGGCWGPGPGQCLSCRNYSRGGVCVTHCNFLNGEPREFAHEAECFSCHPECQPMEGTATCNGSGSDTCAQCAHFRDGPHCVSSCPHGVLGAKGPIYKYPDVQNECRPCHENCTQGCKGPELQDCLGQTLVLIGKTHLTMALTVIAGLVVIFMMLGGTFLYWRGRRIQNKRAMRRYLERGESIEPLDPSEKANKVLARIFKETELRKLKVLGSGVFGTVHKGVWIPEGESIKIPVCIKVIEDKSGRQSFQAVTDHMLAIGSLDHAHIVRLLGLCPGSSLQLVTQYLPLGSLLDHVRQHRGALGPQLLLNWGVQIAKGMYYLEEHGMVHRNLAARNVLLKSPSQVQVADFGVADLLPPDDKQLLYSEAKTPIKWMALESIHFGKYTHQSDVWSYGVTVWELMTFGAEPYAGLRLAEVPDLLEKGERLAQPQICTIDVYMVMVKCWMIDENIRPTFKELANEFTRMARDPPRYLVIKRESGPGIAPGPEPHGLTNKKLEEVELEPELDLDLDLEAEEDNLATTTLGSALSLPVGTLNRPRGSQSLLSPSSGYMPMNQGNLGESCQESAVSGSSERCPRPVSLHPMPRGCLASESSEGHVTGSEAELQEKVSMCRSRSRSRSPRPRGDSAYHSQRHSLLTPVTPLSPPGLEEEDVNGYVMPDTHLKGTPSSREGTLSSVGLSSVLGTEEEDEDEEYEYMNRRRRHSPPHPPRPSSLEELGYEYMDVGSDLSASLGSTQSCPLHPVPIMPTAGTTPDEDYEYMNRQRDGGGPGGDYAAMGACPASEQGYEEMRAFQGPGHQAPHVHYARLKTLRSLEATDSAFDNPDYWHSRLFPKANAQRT

[20] = biological target: Cyclin-G-associated kinase (Homo sapiens) (UniProt O14976); assay: Binding affinity to GAK assessed as percentage of kinase remaining bound to the bead at 1 uM by T7 phage display based binding assay; in short: as §3
[21] = biological target: Maternal embryonic leucine zipper kinase (Homo sapiens) (UniProt Q14680); assay: Inhibition of MELK assessed as remaining enzyme activity at 1 uM relative to DMSO; in short: as §1
Sequence of Maternal embryonic leucine zipper kinase (Homo sapiens) (Q14680 whole entry, looked up): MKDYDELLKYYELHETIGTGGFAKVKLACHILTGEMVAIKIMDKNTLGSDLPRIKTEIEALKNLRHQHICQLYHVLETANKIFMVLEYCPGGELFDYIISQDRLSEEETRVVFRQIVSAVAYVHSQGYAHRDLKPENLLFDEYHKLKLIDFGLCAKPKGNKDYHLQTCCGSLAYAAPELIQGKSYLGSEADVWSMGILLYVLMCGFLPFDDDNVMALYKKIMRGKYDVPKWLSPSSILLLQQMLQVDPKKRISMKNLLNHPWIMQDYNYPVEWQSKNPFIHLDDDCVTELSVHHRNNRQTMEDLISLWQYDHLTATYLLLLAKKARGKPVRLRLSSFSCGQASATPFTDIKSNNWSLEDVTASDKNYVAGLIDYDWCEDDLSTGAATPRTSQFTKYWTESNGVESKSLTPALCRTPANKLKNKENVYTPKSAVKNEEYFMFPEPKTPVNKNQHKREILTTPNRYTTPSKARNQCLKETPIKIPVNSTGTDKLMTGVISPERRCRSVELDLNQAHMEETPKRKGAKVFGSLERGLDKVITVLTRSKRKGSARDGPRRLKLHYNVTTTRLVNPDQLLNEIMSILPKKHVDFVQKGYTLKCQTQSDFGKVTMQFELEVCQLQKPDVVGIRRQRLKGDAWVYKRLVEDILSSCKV

[22] = biological target: Serine/threonine-protein kinase Nek2 (Homo sapiens) (UniProt P51955); assay: Inhibition of NEK2alpha assessed as remaining enzyme activity at 1 uM relative to DMSO; in short: as §1
[23] = biological target: Serine/threonine-protein kinase pim-1 (Homo sapiens) (UniProt P11309); assay: Inhibition of PIM1 assessed as remaining enzyme activity at 1 uM relative to DMSO; in short: as §1
Sequence of Serine/threonine-protein kinase pim-1 (Homo sapiens) (P11309 whole entry, looked up): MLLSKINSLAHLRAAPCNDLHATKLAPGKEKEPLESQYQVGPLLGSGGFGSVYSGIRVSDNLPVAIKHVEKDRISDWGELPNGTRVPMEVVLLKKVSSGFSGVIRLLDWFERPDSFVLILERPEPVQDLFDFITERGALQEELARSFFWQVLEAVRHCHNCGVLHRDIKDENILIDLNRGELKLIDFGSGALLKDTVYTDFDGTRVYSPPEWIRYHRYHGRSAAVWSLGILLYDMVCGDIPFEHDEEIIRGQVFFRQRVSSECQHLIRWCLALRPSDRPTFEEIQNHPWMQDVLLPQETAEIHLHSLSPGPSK

[24] = biological target: Insulin receptor-related protein (Homo sapiens) (UniProt P14616); assay: Inhibition of IRR assessed as remaining enzyme activity at 1 uM relative to DMSO; in short: as §2
[25] = biological target: Tyrosine-protein kinase SYK (Homo sapiens) (UniProt P43405); assay: Inhibition of SYK assessed as remaining enzyme activity at 1 uM relative to DMSO
[26] = biological target: Protein kinase C zeta type (Homo sapiens) (UniProt Q05513); assay: Inhibition of PKCzeta assessed as remaining enzyme activity at 1 uM relative to DMSO
[27] = biological target: MAP kinase-activated protein kinase 2 (Homo sapiens) (UniProt P49137); assay: Inhibition of MAPKAPK2 assessed as remaining enzyme activity at 1 uM relative to DMSO; in short: as §1
[28] = biological target: MAP kinase-activated protein kinase 5 (Homo sapiens) (UniProt Q8IW41); assay: Inhibition of PRAK assessed as remaining enzyme activity at 1 uM relative to DMSO
[29] = biological target: Serine/threonine-protein kinase Chk1 (Homo sapiens) (UniProt O14757); assay: Inhibition of CHK1 assessed as remaining enzyme activity at 1 uM relative to DMSO
In short: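 Radiometric kinase assay run robotically at room temperature for 30 min, linear in time and enzyme. Conditions: 10 mM magnesium acetate, [γ-33P]ATP (800 cpm/pmol) at 5, 20 or 50 μM per kinase, at or below its ATP Km. Started with MgATP and stopped with orthophosphoric acid, then spotted on P81 filters. Reported as mean % activity of duplicates versus DMSO controls.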

With `COc1ccccc1-n1c(-c2ccccc2C)cn2c3c(=O)[nH]c(=O)n(C)c3nc12` as the compound, how does the Activity [1] read?
Its Activity is 83%.

What about the Activity [2] of the same compound?
The Activity was 94%.

And the Activity [3]?
The Activity was 98%.

And the Activity [4]?
The Activity was 95%.

And the Activity [5]?
Its Activity is 96%.

And the Activity [6]?
Its Activity is 99%.

What about the Activity [7] of the same compound?
The Activity was 97%.

And the Activity [8]?
Its Activity is 85%.

And the Activity [9]?
The Activity was 115%.

What about the Activity [10] of the same compound?
Its Activity is 93%.

And the Activity [11]?
The Activity was 10%.

And the Activity [12]?
The Activity was 28%.

What about the Activity [13] of the same compound?
The Activity was 136%.

And the Activity [14]?
Its Activity is 93%.

What about the Activity [15] of the same compound?
The Activity was 99%.

Which results are given for `COc1ccccc1-n1c(-c2cc(O)ccc2C)cn2c3c(=O)[nH]c(=O)n(C)c3nc12`?
Activity [16]: 0.4%; Activity [17]: 2.4%; Activity [18]: 1.4%; Activity [19]: 78%; Activity [20]: 49%; Activity [21]: 80%; Activity [22]: 123%; Activity [23]: 88%; Activity [24]: 100%; Activity [25]: 94%; Activity [26]: 95%; Activity [27]: 90%; Activity [28]: 81%; Activity [29]: 95%
